Measurements from PMC5422321 (Drug Design, Development and Therapy, 2017).
Several values for one entry are separate records, joined by “and”; a condition that tells them apart may be missing. Equal entries are not always repeated. Where two headings read alike, the source gives them in different places.

What was measured:
[1] = system: α-tubulin acetylation in PC-3 cells; experiment: Western blot of acetylated α-tubulin in PC-3 cells; type: cell-based, human; conditions: 18 h
How it was run: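 PC-3 cells seeded overnight in complete medium, then treated 18 h with test compound (10 doses, threefold dilution). Washed with PBS and lysed in 1× SDS sample buffer. Lysates resolved on 12% Bis-Tris SDS-PAGE and transferred to nitrocellulose. Blocked 1 h in 3% nonfat milk, probed overnight with anti-acetyl-tubulin and a fluorescent secondary, scanned, then reprobed for total α-tubulin. One of three experiments shown.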

HDAC1 = HDAC1 (Homo sapiens, UniProt Q13547); experiment: HDAC biochemical assay
Chain of HDAC1 (Q13547 whole entry): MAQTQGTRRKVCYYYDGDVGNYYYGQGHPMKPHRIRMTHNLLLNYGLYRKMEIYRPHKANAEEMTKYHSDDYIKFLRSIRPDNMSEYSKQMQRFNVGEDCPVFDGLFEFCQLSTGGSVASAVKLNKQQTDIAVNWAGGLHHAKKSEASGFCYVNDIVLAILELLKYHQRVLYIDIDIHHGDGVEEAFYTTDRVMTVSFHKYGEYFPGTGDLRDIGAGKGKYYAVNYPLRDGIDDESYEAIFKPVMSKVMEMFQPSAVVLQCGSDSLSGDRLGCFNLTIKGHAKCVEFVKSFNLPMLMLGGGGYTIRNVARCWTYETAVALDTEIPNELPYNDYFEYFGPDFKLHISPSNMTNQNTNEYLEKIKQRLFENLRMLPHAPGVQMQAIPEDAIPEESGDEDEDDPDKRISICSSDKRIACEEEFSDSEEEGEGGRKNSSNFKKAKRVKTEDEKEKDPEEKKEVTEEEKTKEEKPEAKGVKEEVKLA

HDAC2 = HDAC2 (Homo sapiens, UniProt Q92769); experiment: HDAC biochemical assay
Chain of HDAC2 (Q92769 whole entry): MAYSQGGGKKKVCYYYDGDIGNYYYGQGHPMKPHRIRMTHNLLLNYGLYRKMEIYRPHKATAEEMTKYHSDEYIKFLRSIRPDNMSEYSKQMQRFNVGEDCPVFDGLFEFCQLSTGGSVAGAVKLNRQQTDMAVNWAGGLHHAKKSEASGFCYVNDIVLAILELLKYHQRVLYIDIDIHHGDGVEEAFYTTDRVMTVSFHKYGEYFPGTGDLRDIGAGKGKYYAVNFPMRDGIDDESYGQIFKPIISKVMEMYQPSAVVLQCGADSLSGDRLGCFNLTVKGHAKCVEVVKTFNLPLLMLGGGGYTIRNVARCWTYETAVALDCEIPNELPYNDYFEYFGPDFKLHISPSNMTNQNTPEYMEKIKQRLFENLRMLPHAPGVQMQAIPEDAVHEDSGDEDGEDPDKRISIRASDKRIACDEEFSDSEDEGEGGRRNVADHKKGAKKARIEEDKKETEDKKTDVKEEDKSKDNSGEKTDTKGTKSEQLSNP

HDAC3 = HDAC3 (Homo sapiens, UniProt O15379); experiment: HDAC biochemical assay
Chain of HDAC3 (O15379 whole entry): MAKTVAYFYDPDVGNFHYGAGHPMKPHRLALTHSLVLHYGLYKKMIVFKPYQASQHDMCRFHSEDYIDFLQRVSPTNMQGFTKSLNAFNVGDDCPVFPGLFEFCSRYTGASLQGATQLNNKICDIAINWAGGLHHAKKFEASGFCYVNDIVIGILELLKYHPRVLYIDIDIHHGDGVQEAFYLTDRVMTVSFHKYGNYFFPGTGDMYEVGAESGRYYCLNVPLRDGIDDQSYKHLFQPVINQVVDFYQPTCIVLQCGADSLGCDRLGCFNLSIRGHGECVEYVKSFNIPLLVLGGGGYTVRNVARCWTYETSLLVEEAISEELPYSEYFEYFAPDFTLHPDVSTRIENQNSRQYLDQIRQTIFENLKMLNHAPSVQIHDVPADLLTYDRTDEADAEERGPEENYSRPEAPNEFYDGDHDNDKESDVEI
Chain of HDAC3 (Q9Y618 395-489 partner limits assumed): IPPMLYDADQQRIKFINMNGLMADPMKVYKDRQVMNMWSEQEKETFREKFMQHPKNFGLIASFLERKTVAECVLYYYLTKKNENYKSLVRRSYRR

HDAC4 = HDAC4 (Homo sapiens, UniProt P56524); experiment: HDAC biochemical assay
Chain of HDAC4 (P56524 whole entry): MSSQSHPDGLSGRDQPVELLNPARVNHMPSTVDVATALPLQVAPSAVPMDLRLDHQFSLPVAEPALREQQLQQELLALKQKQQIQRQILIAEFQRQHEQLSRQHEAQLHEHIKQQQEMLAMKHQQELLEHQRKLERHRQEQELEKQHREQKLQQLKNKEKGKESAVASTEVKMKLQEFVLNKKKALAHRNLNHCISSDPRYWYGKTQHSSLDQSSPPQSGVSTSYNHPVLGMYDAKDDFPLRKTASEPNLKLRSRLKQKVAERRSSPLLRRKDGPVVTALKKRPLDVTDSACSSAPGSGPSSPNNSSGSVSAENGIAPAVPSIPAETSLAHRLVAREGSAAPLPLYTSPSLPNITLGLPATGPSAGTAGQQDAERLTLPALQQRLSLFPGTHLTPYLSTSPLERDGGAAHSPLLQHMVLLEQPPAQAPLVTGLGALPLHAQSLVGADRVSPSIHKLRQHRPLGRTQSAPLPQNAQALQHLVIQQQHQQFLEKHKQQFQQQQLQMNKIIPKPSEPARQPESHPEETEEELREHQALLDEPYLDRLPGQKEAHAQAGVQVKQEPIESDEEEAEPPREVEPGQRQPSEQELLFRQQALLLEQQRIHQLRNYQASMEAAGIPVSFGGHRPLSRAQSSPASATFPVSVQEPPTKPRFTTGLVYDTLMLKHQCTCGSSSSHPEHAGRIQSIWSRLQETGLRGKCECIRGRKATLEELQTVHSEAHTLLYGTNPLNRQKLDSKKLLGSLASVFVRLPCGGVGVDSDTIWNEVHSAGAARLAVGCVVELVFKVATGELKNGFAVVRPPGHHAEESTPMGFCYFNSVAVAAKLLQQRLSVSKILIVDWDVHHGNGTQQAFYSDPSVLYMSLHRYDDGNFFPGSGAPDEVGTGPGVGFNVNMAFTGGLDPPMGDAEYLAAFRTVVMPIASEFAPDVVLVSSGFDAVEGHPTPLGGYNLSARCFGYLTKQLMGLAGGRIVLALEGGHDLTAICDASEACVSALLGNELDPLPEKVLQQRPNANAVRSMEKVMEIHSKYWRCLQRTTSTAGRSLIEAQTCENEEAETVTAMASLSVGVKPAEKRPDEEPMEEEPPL

HDAC5 = HDAC5 (Homo sapiens, UniProt Q9UQL6); experiment: HDAC biochemical assay
Chain of HDAC5 (Q9UQL6 whole entry): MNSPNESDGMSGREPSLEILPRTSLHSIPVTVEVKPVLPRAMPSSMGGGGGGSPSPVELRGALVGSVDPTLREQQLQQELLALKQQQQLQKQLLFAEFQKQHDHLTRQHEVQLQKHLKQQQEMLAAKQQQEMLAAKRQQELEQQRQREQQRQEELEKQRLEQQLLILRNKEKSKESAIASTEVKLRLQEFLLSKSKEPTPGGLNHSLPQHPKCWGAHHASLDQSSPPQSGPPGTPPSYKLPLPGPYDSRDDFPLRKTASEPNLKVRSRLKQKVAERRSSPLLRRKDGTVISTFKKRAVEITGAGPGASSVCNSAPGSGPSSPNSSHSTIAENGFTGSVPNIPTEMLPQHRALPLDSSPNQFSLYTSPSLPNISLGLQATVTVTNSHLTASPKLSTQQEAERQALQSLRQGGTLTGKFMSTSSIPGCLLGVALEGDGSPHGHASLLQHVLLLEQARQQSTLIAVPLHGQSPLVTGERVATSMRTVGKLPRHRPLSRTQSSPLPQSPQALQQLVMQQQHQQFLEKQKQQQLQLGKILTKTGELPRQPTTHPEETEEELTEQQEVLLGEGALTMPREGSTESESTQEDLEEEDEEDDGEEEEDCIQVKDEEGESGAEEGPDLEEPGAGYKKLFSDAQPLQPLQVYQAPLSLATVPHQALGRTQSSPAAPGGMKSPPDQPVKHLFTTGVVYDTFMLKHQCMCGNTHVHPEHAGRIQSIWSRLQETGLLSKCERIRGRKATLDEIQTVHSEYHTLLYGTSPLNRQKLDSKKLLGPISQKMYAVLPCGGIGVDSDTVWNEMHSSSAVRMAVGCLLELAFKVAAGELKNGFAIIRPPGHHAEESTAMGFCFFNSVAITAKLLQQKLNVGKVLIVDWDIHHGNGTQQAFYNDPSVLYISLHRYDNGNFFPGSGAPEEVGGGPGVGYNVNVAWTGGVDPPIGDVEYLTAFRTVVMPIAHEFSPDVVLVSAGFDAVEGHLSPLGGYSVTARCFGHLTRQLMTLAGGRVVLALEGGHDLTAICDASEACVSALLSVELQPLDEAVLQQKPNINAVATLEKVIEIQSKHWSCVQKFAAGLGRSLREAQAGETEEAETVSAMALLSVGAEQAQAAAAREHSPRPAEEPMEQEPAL

HDAC6 = target: T1, HDAC6 (Homo sapiens, UniProt Q9UBN7); experiment: HDAC biochemical assay; conditions: AMC-labeled peptide substrate
T1 sequence (Q9UBN7 1-1215): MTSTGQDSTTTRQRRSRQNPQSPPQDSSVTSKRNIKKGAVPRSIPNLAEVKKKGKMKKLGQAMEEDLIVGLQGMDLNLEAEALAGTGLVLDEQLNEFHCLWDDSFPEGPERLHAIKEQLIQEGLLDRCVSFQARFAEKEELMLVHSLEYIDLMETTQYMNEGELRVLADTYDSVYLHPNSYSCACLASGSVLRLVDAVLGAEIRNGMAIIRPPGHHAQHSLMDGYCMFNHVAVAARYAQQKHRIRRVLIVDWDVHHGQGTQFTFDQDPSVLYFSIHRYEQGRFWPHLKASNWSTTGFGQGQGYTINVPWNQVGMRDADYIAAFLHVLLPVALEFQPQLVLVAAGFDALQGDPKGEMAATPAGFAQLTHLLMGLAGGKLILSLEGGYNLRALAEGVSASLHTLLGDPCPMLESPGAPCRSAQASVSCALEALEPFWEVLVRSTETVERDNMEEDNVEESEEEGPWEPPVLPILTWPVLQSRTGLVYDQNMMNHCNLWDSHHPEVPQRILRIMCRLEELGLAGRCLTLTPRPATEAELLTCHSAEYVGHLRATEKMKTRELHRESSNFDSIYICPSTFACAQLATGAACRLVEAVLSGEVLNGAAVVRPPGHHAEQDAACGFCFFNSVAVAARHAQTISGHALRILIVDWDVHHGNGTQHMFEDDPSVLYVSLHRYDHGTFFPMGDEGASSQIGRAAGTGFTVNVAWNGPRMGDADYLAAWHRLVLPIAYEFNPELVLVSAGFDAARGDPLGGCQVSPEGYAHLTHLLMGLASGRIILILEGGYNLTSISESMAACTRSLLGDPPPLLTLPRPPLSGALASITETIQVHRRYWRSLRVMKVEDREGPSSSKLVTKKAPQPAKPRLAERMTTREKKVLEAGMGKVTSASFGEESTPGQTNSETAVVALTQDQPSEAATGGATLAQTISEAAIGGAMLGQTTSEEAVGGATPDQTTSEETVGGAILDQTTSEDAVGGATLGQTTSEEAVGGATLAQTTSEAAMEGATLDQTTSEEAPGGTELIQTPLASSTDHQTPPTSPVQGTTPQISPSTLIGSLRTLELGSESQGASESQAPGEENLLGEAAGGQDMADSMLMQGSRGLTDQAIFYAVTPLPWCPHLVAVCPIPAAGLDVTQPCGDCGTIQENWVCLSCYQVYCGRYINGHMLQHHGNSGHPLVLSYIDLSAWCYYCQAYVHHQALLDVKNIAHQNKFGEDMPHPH

HDAC7 = target: T2, HDAC7 (Homo sapiens, UniProt Q8WUI4); experiment: HDAC biochemical assay
T2 sequence (Q8WUI4 1-952): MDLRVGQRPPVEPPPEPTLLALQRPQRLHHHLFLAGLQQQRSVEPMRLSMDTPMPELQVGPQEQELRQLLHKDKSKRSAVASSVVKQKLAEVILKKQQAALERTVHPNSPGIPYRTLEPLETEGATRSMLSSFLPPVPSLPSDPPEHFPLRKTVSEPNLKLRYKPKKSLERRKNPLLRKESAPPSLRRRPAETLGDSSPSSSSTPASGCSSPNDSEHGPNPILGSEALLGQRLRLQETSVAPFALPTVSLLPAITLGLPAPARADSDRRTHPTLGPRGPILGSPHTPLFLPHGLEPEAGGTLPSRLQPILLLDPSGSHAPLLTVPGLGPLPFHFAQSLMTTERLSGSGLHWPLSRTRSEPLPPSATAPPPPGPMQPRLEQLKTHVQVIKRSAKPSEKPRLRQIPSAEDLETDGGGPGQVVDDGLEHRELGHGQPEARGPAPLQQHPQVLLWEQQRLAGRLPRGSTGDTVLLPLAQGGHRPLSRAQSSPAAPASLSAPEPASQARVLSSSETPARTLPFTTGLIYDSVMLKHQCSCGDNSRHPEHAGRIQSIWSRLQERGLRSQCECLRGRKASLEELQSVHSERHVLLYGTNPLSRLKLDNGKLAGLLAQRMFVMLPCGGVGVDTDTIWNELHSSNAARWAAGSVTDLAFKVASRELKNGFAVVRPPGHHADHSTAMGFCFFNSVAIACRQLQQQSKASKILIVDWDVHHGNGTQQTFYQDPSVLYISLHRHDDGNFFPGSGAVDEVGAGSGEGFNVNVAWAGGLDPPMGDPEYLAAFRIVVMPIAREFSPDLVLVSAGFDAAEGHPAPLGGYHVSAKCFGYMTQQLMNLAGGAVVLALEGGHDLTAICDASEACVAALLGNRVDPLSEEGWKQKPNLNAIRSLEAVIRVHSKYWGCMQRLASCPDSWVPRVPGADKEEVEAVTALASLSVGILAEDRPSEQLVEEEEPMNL

HDAC8 = target: T3, HDAC8 (Homo sapiens, UniProt Q9BY41); experiment: HDAC biochemical assay; conditions: RHKAcKAc-AMC substrate
T3 sequence (Q9BY41 1-377): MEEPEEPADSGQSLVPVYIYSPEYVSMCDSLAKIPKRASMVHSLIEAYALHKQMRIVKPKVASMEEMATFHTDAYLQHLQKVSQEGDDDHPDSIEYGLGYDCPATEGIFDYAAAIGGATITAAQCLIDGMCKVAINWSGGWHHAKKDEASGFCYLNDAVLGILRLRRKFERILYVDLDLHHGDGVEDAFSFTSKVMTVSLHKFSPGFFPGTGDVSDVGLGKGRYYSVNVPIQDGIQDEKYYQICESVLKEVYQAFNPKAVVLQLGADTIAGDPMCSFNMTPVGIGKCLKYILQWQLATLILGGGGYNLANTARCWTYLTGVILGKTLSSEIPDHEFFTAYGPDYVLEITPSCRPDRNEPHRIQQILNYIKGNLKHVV

HDAC9 = HDAC9 (Homo sapiens, UniProt Q9UKV0); experiment: HDAC biochemical assay
Chain of HDAC9 (Q9UKV0 whole entry): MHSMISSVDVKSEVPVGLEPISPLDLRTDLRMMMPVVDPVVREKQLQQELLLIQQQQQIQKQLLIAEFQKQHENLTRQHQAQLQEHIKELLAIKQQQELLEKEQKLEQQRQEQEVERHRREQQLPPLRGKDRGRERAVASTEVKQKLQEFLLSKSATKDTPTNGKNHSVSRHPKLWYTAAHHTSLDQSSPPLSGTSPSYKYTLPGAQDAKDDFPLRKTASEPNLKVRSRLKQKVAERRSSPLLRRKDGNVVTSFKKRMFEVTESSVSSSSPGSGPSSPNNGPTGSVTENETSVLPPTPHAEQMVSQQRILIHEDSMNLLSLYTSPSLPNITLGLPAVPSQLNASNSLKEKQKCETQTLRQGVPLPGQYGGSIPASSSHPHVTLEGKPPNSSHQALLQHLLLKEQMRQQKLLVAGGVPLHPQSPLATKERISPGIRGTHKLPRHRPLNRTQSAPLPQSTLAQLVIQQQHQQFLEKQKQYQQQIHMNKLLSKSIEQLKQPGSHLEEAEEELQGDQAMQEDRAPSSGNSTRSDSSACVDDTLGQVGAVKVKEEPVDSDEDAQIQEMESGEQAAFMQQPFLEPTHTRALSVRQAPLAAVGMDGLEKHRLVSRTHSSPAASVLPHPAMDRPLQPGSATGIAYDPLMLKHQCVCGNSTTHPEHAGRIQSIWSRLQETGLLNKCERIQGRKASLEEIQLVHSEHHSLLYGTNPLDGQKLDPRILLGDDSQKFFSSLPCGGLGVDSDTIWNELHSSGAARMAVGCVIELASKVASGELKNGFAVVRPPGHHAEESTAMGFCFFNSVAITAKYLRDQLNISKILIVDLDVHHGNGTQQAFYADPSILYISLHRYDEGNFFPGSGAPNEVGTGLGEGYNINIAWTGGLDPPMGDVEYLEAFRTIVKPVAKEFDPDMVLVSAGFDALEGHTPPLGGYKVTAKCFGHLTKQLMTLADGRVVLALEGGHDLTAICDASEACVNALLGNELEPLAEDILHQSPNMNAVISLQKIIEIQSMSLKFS

HDAC10 = target: T4, HDAC10 (Homo sapiens, UniProt Q969S8); experiment: HDAC biochemical assay
T4 sequence (Q969S8 1-669): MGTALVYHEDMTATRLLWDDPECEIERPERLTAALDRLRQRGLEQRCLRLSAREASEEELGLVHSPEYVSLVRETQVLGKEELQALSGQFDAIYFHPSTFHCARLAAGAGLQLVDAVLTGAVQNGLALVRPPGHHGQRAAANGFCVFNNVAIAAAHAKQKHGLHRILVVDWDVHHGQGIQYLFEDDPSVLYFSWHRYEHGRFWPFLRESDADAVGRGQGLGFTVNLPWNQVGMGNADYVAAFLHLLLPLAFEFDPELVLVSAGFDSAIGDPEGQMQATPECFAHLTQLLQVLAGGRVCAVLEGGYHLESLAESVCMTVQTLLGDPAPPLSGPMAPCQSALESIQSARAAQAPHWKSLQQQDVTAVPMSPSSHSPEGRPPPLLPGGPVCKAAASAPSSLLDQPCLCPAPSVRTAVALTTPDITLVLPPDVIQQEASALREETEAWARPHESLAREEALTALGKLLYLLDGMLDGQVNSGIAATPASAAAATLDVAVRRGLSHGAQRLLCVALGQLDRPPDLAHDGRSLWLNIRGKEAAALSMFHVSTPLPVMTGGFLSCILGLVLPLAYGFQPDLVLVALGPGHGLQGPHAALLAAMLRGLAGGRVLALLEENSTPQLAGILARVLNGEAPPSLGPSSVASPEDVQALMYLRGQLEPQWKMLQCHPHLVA

HDAC11 = target: T5, HDAC11 (Homo sapiens, UniProt Q96DB2); experiment: HDAC biochemical assay
T5 sequence (Q96DB2 1-347): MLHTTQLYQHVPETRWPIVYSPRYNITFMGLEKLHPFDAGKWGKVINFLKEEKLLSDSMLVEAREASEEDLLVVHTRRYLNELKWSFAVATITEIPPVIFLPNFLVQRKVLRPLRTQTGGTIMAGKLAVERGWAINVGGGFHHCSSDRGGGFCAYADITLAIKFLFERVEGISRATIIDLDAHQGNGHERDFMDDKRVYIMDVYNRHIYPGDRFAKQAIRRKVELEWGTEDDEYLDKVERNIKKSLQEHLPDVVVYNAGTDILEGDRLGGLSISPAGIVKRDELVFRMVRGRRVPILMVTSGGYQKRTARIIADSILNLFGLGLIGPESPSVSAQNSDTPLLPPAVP

[2] = system: histone H3 acetylation in PC-3 cells; experiment: Western blot of histone H3 acetylation in PC-3 cells; type: cell-based, human; conditions: data not shown
several HDAC subtypes = experiment: Primary screening at 10 µM in HDAC enzymatic assay; type: biochemical; conditions: 10 µM of compound
How it was run: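 Recombinant HDACs run with fluorogenic AMC peptides: RHKKAc-AMC for HDAC1, 2, 3, 6, 10 and 11; RHKAcKAc-AMC for HDAC8; acetyl-Lys(trifluoroacetyl)-AMC for HDAC4, 5, 7 and 9. Substrate then added; developer digests deacetylated product; AMC fluorescence read.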

11 HDACs = experiment: HDAC biochemical assay, panel statements; conditions: up to 10 µM dose

IC50 (HDAC1; HDAC1 IC50, biochemical HDAC assay, AMC-labeled peptide substrate)	IC50 (HDAC5)	IC50 (HDAC9)	Compound	acetylated α-tubulin level [1]	IC50 (HDAC1)	IC50 (HDAC2)	IC50 (HDAC3)	IC50 (HDAC4)	IC50 (HDAC5; HDAC5 IC50, biochemical HDAC assay, acetyl-Lys(trifluoroacetyl)-AMC substrate)	IC50 (HDAC6)	IC50 (HDAC7)	IC50 (HDAC8)	IC50 (HDAC9; HDAC9 IC50, biochemical HDAC assay, acetyl-Lys(trifluoroacetyl)-AMC substrate)	IC50 (HDAC10)	IC50 (HDAC11)	effect on acetylation/deacetylation of histone H3 [2]	inhibition in primary screening (several HDAC subtypes)	inhibition of the other HDAC subtypes (other than HDAC5, HDAC6, HDAC8, HDAC9) (11 HDACs)
			O=C(CCCCCCNC(=O)c1cnc(N(c2ccccc2)c2ccccc2)nc1)NO [ACY-1215]	significantly increased														
			O=c1c2ccccc2[se]n1-c1ccccc1 [Ebselen, 2-phenyl-1,2-benzisoselenazol-3(2H)-one]	not observed	> 10 µM	> 10 µM	> 10 µM	> 10 µM	3.49 µM	6.99 µM	> 10 µM	1.2 µM and 1.21 µM	3.75 µM	> 10 µM	> 10 µM	not observed	> 50%	no significant inhibition
3.62 µM	1.57 µM	3.77 µM	Cc1ccccc1-n1sc2cc(F)ccc2c1=O [Thr101, 6-Fluoro-2-o-tolylbenzo[d] isothiazol-3(2H)-one]			> 10 µM	4.24 µM	6.07 µM		4.14 µM	3.43 µM			> 10 µM	> 10 µM			
